From ChEMBL document CHEMBL1147012 (Bioorg Med Chem Lett, 2006)
The source made the active and inactive calls. The rule behind the calls is not given here.

Tests used:
PC-3 = assay: Cytotoxicity against human PC3 cell line; format: functional, cell-based
Tubulin = assay: Inhibition of microtubule polymerization; format: functional, Homo sapiens
Outline: (§1)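 Microtubule polymerization assay run with a fixed, short incubation time.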

Tubulin (Homo sapiens) [1] = molecular target: T1, Tubulin (Homo sapiens) (UniProt P68371+Q9H4B7+P0DPH7+P68366+Q13509+Q71U36+P04350+Q3ZCM7+P07437+P68363+Q9BQE3+Q6PEY2+Q13885+Q9BVA1+Q9BUF5); assay: Inhibition of microtubule polymerization up to 150 uM
Tubulin (Homo sapiens) [2] = molecular target: T1, Tubulin (Homo sapiens); assay: Inhibition of microtubule polymerization up to 150 uM; format: functional; outline: as §1

| Structure (SMILES) | IC50 (PC-3) [nM] | IC50 (Tubulin) [nM] | Activity (Tubulin (Homo sapiens) [1]) | Activity (Tubulin (Homo sapiens) [2]) |
| --- | --- | --- | --- | --- |
| COc1cc2c(c(OC)c1OC)-c1ccc(=O)c(OC)cc1[C@@H](NS(=O)(=O)c1ccccc1[N+](=O)[O-])CC2 | 905 | 58000 | – | – |
| CCN[C@H]1CCc2cc(OC)c(OC)c(OC)c2-c2ccc(OC)c(=O)cc21 | 17.6 | – | – | – |
| CCN[C@H]1CCc2cc(OC)c(OC)c(OC)c2-c2ccc(=O)c(OC)cc21 | 1720 | – | inactive | – |
| COc1cc2c(c(OC)c1OC)-c1ccc(OC)c(=O)cc1[C@@H](NS(=O)(=O)c1ccc([N+](=O)[O-])cc1[N+](=O)[O-])CC2 | 50 | 9700 | – | – |
| COc1cc2c(c(OC)c1OC)-c1ccc(=O)c(OC)cc1[C@@H](NC(C)=O)CC2 [ISOCOLCHICINE] | 4600 | – | – | – |
| COc1cc2c(c(OC)c1OC)-c1ccc(=O)c(OC)cc1[C@@H](NS(=O)(=O)c1ccc([N+](=O)[O-])cc1[N+](=O)[O-])CC2 | 10200 | 59000 | – | – |
| COc1cc2c(c(OC)c1OC)-c1ccc(OC)c(=O)cc1[C@@H](NS(=O)(=O)c1ccccc1[N+](=O)[O-])CC2 | 19.8 | 5600 | – | – |
| COc1cc2c(c(OC)c1OC)-c1ccc(=O)c(OC)cc1[C@@H](/N=C(/C)S)CC2 | 1750 | – | – | inactive |
| COc1cc2c(c(OC)c1OC)-c1ccc(OC)c(=O)cc1[C@@H](/N=C(/C)S)CC2 | 97.5 | 2200 | – | – |
| COc1cc2c(c(OC)c1OC)-c1ccc(=O)c(OC)cc1[C@@H](NCC(C)=O)CC2 | 93 | 68000 | – | – |
| COc1cc2c(c(OC)c1OC)-c1ccc(OC)c(=O)cc1[C@@H](Nc1ccc([N+](=O)[O-])cc1[N+](=O)[O-])CC2 | 9 | 4600 | – | – |
| COc1cc2c(c(OC)c1OC)-c1ccc(OC)c(=O)cc1[C@@H](NCC(C)=O)CC2 | 7.6 | – | – | – |
| COc1cc2c(c(OC)c1OC)-c1ccc(=O)c(OC)cc1[C@@H](Nc1ccc([N+](=O)[O-])cc1[N+](=O)[O-])CC2 | 5700 | – | – | – |
